ChEMBL document CHEMBL4513216, “Probing the Open Global Health Chemical Diversity Library for Multistage-Active Starting Points for Next-Generation Antimalarials” (ACS Infect Dis, 2020)

Assay: Toxicity liver stage against HepG2, at 10uM
Type: cell-based
Design: test concentration 10 uM, cell line HepG2-A16-CD81EGFP
Details: human, HepG2-A16-CD81EGFP cells; read-out: INHIBITION
Procedure, shortened: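 Uninfected HepG2-A16-CD81EGFP cells, 3 × 10^3 per well, 1536-well, plated on prespotted compound at 10 μM final, parasite-free screening media added to match infected plates; puromycin 10 μM positive, DMSO 0.5% negative; run in parallel with 48 h PbLuc assay at 37 °C, 5% CO2; viability by CellTiter-Glo luminescence, normalized to controls.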

Compound | cytotoxicity at 10 µM [%]
c1ccc2c(Cc3nnc([C@H]4CCN(C5CCOCC5)C4)o3)c[nH]c2c1 | 2.9
Cc1ccc(S(=O)(=O)NC[C@H]2OC[C@@H](NCc3cccnc3)[C@@H]2O)cc1 | 1.32
COCCN1CCc2nc(SCc3ccc(F)cc3)[nH]c(=O)c2C1 | -2.33
CCOc1ccc(C(=O)Nc2c(C)nc3ccccn3c2=O)cc1 | 11.9
CNC(=O)[C@@H]1[C@@H](c2ccccc2)CN2CCN(Cc3ccco3)C[C@H]12 | -1.94
O=S(=O)(c1cccnc1)N1CCN(Cc2nc(-c3cccs3)cs2)CC1 | 27.8
COCCN(Cc1ccoc1)C(=O)CSc1ccc(F)cc1 | 1.04
COc1ccc(-c2cnc3n2CCNC32CCN(S(C)(=O)=O)CC2)cc1 | -2.72
CCN(CC)c1ccc2ccc(C(=O)N(C)C)cn12 | 0.626
COc1ccc(-c2cnc(NC(C)=O)[nH]2)cc1 | -0.825
COc1cccc(CN2CCCCCC2c2cccc(C)c2)c1O (centres undefined) | 7.6
CC(Cn1cc(Br)cn1)C(=O)Nc1ccc(Cl)cn1 (centres undefined) | 34
Cc1nc(C(=O)N2CCOCC2)cc(N2CCC(C(N)=O)CC2)n1 | 1.82
O=C(CCN1CCc2ccccc21)N1C[C@@H](O)[C@H](N2CCCC2)C1 | -17.8
CN(C)CCn1c([C@H]2CCCO2)cc2cccnc21 | 17.1
Cc1ncc(CN2CC[C@@](C)(O)[C@H](Oc3cccc(F)c3)C2)cn1 | -13.4
CC(C)(N)C(=O)N1CCC(c2nccnc2Oc2cccc(F)c2)CC1 | -13.2
CCn1cc(C(=O)N2CCCC(c3nccs3)C2)cn1 (centres undefined) | -4.19
CCn1cnnc1CNC(=O)c1ccc(Br)cc1F | -18.2
CC(C)(C)c1cn2c(n1)C(CNCc1ccccn1)CCC2 (centres undefined) | -9.5
CC(CCc1cccc(F)c1)NC(=O)NCc1ncnn1C (centres undefined) | 12.2
CCC(=O)N1CCCN(Cn2nc(C)c(Br)c2C)CC1 | 6.1

Compound | cytotoxicity at 10 µM [%]
CC(=O)c1cc(Br)cc(F)c1OCC(=O)NC(C)C | -9.46
N#Cc1cc(C(F)(F)F)ccc1NCC1CCS(=O)(=O)CC1 | 10.2
Cc1cc(C(=O)N2CCN(C(=O)CCC3CCCCC3)CC2)n(C)n1 | -3.06
CCC(CC)(CNC(=O)OC(C)(C)C)NC(=O)C1CCCO1 (centres undefined) | 1.41
COc1ccc(C)cc1CCNS(=O)(=O)c1ccc2c(c1)CCC(=O)N2 | -45.5
CC(C)SCc1cccc(NC(=O)NCCc2nnc[nH]2)c1 | -46.1
CCOc1cc(NC(=O)N2CCC(c3nnc[nH]3)CC2)ccc1C | 14.5
N#Cc1ccc(N2CCC(OC3CCOCC3)CC2)cc1Cl | 1
Cc1nc(CCCNC(=O)Nc2ccc(F)cc2F)n[nH]1 | -2.9
Cc1cc(NC(=O)NCc2ccc(C)s2)no1 | -5.29
COc1ccc(NCc2c[nH]nc2-c2cccnc2)cc1 | -16.8
CC(N1CCN(C(=O)NCc2cccc(C#N)c2)CC1)C(F)(F)F (centres undefined) | 6.31
Cc1nc(N2CCC(CN3CCCC3)CC2)c2cnn(C)c2n1 | 8.39
CC1CCN(CCNC(=O)Nc2ccc(F)cc2Cl)CC1 | 4.68
CS(=O)(=O)N1CCN(Cc2csc(-c3ncccn3)n2)CC1 | -4.71
O=C(CN1CCC(C(=O)c2cc(F)ccc2F)CC1)NC1CC1 | -6.04
CC(C)COCCC(=O)NCCC(=O)N1CCN(c2ccccn2)CC1 | 9.46
CCc1n[nH]c(C2CN(C(=O)CCCn3cccn3)CCO2)n1 (centres undefined) | -6.69
Cc1cc(N2CCC(N(C)C(=O)c3ccccc3F)CC2)nc(C)n1 | 25.5
CCn1cc(CNc2ccc(N(C)CCOC)cn2)cn1 | -8.16
CSCC(C)(O)CNc1cccc(F)c1C#N (centres undefined) | 0.462
Cc1nn(C)c(C)c1CCC(=O)NCc1cccnc1OC1CCCC1 | -4.38

Compound | cytotoxicity at 10 µM [%]
O=C(O)c1ccnc(SCC(F)(F)F)c1 | -17.6
O=C(NCCCn1cncn1)c1ccc(-c2ccco2)[nH]c1=O | 2.87
CCN(CC)C(C(=O)Nc1ccc2c(c1)CCC(=O)N2)c1ccccc1 (centres undefined) | 7.18
COc1ccc(C(C)N2CCC(NS(C)(=O)=O)CC2)cc1Cl (centres undefined) | -41.2
O=C(CN1CCCC(c2ccn[nH]2)C1)Nc1nncs1 (centres undefined) | -43.9
CN(Cc1ccc(Cl)c(F)c1)C(=O)CCc1ccncc1 | 3.31
Cc1oncc1C(=O)N1CC[C@H]2[C@@H]1CCC(=O)N2CC1CCOCC1 | 4.33
CC(C)CN1C[C@H]2N(c3ncccn3)CCC[C@@]2(C(=O)NCC2CC2)C1 | -94.6
Cc1cnc(C(=O)N2CC[C@@H]3CN(c4ncccn4)CCO[C@@H]3C2)cn1 | -75.2
Cc1cccc(CN2CC[C@H]3C[C@H](C)O[C@@H]3C2)n1 | -78.6
COCC(=O)N1CCC2(CCN(Cc3ccccn3)CC2)CC1 | -6.62
O=C1CC(NCc2cnc(C3CCCCC3)nc2)CN1c1ccccc1 (centres undefined) | -6.8
CCC[C@H]1CN(S(=O)(=O)c2cc(C)ccc2C)C[C@@H]1N | 10.3
Cc1ccc(-n2cc(CN3CCOCC3)c(-c3cccc(C)c3)n2)cc1 | -0.906
NC(=O)[C@@H]1CCCN1C(=O)c1cn(C/C=C/c2ccccc2)nn1 | 2.32
CCCN1CCc2[nH]cnc2C12CCN(C(=O)Cn1ccnc1C)CC2 | 13.7
Cc1ccc(N2CCCC(c3[nH]ncc3-c3ccccc3)C2)nn1 (centres undefined) | 2.51
CC(c1nncn1C)n1cc(-c2cc(CN3CCCC3)cs2)nn1 (centres undefined) | 2.04
CCn1cc(CN2CCN(Cc3cccc(OC)c3)C(=O)C2)cc1C#N | 2.96
COCCC1(CO)CCCN(C(=O)c2cccnc2O)C1 (centres undefined) | -50.7
CCc1c(O)nc(SCC(=O)Nc2ccccc2)n(C(C)CC)c1=O (centres undefined) | 0.585
N#Cc1ccnc(N2CCC(NCCN3CCCC3)CC2)c1 | -53

Compound | cytotoxicity at 10 µM [%]
O=C(c1cccc(-c2ncc[nH]2)c1)N1CCC(N2CCCC(O)C2)CC1 (centres undefined) | 6.42
CCOc1cccc(C2CC(=O)NCc3nc(N4CCCC4)sc32)c1 (centres undefined) | -2.53
O=C(O)CC1COCCN1CCCc1ccccc1 (centres undefined) | -0.541
COc1ccc(C)cc1C(=O)N1C[C@@H](CN(C)CCO)[C@@H](CO)C1 | -0.828
CCSc1ncc(CN2CCN(c3nc(C)ncc3C)CC2)cn1 | 27.3
O=c1[nH]c2cc3c(cc2cc1CN1CCCC1c1ccccn1)CCC3 (centres undefined) | -2.11
O=C(C1CCS(=O)(=O)CC1)N1CCC(Cc2ccc(F)cc2)CC1 | -41.9
CCC(c1nc(C(C)C)nn1-c1ccncc1C)n1cccn1 (centres undefined) | -13.9
Cc1ccc(OCC2CCCN(C(=O)CN3CCOCC3)C2)cc1 (centres undefined) | -25.6
COc1coc(CN2CCCC(CCc3c(F)cccc3F)C2)cc1=O (centres undefined) | 1.18
NC(=O)C1CCN(C(=O)c2cc(S(=O)(=O)N3CCCC3)cs2)CC1 | -43.9
Cn1ccc(C2CCCCN2C(=O)c2cccc(-n3cccn3)c2)n1 (centres undefined) | -0.874
COCc1noc(-c2ccc(N(C)Cc3c(C)n[nH]c3C)nc2)n1 | 0.897
Cc1ccc(N2CCC(C(O)c3cccs3)CC2)nn1 (centres undefined) | -49.1
CC(C)[C@H]1CN(Cc2c[nH]cn2)C[C@@H]1NC(=O)CC1CCC1 | -39
Nc1nccc(N[C@H]2CN(CC(=O)NC3CCCCC3)C[C@@H]2C2CC2)n1 | -0.208
O[C@]12CCNC[C@H]1CN(c1ccnc3ccccc13)CC2 | 8.33
COCCN1CC2(CCCN(C(=O)NCCc3cccs3)C2)CCC1=O (centres undefined) | -8.14
CCNC(=O)C1CCN(c2cc(-c3ccccc3)nc3cc(C)nn23)C1 (centres undefined) | -2.97
Cc1ccccc1CC1(CO)CCCN(c2ncccc2C#N)C1 (centres undefined) | -1.16
CCn1cc(CN2CCCC(c3[nH]ncc3S(C)(=O)=O)C2)cn1 (centres undefined) | 6.5
COc1ccc(-c2nc(CNC3CCc4nc(C)nn4C3)no2)cc1 (centres undefined) | -3.42

Compound | cytotoxicity at 10 µM [%]
CCN(CC)Cc1ccc(C(=O)N2CCCC2Cn2cccn2)cc1 (centres undefined) | -10.7
O=C(c1cccc(Cn2ccnc2)c1)N1CCCC(n2cccn2)C1 (centres undefined) | -0.603
CS(=O)(=O)c1cccc(C(=O)NCCCN2CCc3ccccc3C2)c1 | -12.1
Cc1ccc(NC2CCN(C(=O)c3ccc(F)cc3Cl)CC2)nn1 | -14.1
CC(=O)NCCNC(=O)N(C)Cc1ccc2c(c1)OCCO2 | -1.59
O=C(NCc1ccccn1)Nc1cc(C(F)(F)F)c[nH]c1=O | -2.87
CCOC(=O)c1sc2ccsc2c1CNC(=O)CC | -5.7
CCn1ccnc1CN1CCCN(C(=O)c2cccn2C)CC1 | -8.93
Cc1cc(C)cc(NS(=O)(=O)c2cc3c(c(C(=O)O)c2)OCCO3)c1 | 0.289
CCN(CCc1ccccc1)Cn1nc(C)c2c(C)onc2c1=O | -5.18
CCOC[C@]12COC[C@H]1CN(Cc1cccc(OC)c1)C2 | -75.9
CN(C)CCCNCCC(Cc1ccccc1)C1CCOC(C)(C)C1 (centres undefined) | -4.08
COC[C@@]12CCC[C@@H]1CN(C(=O)CN(C)C)C2 | 4.84
c1ccc(OCc2nnn3c2CN(c2ncccn2)CCC3)nc1 | 1.89
c1cncc(OCc2noc3c2CN(Cc2ccsc2)CC3)c1 | 4.76
CNC(=O)CN1CCCC12CCN(C(=O)c1ccoc1)CC2 | 6.53
COCCNC(=O)[C@H]1C[C@@H]2CCN(Cc3nccs3)C[C@H]2O1 | -68.2
c1cc(CN2C[C@H](OCC3CCOCC3)[C@H]3COC[C@H]32)co1 | -4.8
NC(=O)C(c1ccc(F)cc1)N1CCN(CCO)CC1 (centres undefined) | -5.46
CN(C)C(=O)CN1C[C@H]2CC[C@@H](C1)N(C(=O)CCn1cncn1)C2 | -9.96
CNC(=O)[C@H]1C[C@H]2CN(Cc3cccc(C)c3)C[C@@H]1O2 | 8.97
